Laboratory results taken from PMC4062594 (Nature chemical biology, 2014).
Changes are numbered by the printed parent chain. “Also recorded” adds a separate entry of the source.

Assays:
PTP1B1-321 = target: T1, PTP1B1-321 (Homo sapiens, UniProt P18031); experiment: Direct binding assay with [3H]-MSI-1436; conditions: scintillation counting
T1 sequence (P18031 1-321): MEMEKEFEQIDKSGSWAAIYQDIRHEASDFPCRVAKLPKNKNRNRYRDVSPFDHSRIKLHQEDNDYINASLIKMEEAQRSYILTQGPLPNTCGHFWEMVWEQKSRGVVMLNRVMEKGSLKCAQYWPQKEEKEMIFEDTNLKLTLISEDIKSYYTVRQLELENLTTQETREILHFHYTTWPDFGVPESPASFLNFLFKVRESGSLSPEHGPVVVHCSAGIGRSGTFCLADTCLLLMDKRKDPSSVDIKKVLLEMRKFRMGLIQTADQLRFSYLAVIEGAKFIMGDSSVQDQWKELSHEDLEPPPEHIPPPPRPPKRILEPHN
How it was run: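 Protein was captured on Ni-NTA beads (10 min, 25°C) and washed three times with buffer containing 150 mM NaCl. Bound ligand was measured by scintillation and bead-bound protein by BCA. Free ligand was calculated as total minus bound, for Scatchard analysis.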

[1] = tested on: panel of breast cancer cells; experiment: Annexin/PI staining; type: cell-based; conditions: cells sensitive to Lapatinib
How it was run: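 Cells (1 × 10^5) plated in 6-well plates in growth medium, left untreated or given test compound at 2 and 5 μM. Stained with annexin and PI per kit instructions, then analysed by flow cytometry.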

[2] = tested on: PTP1B V370, S372 and R373 to alanine; experiment: PTP assay, alanine point mutants; type: biochemical, human; conditions: data not shown
PTP1B1-405 L192A/S372P = target: T2, PTP1B1-405 L192A/S372P (Homo sapiens, UniProt P18031, L192A/S372P); experiment: PTP assay, double point mutant; type: biochemical
T2 sequence (P18031 1-405 L192A/S372P): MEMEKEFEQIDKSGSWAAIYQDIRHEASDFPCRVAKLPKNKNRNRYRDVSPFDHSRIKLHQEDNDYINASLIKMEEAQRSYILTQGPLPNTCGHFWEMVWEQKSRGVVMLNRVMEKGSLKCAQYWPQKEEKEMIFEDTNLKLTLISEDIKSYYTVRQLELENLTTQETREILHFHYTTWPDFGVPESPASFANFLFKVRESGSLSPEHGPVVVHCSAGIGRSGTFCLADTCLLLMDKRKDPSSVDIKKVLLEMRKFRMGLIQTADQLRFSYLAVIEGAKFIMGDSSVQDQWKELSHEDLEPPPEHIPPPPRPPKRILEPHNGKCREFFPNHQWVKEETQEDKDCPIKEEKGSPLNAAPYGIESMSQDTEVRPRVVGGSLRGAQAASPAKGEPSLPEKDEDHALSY
How it was run: (§1)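 Continuous fluorescence PTP assay with 10 nM purified PTP1B and 10 μM DiFMUP substrate. Emission at 450 nm was monitored for 20 minutes.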

MCF10A-NeuNT cells = experiment: Cell migration with PTP1B knock-down and re-expression; type: cell-based
How it was run: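 MCF10A-NeuNT cells carried doxycycline-inducible control or PTP1B shRNA miRs; doxycycline (500 ng/mL) was added 12 h after seeding and refreshed every 12 h. Cells were transfected 24 h with wild type or L192A/S372P PTP1B, then left untreated or given test compound (1 or 2 μM). Cells were run in Matrigel invasion chambers (8.0 μm pores) for 24–48 h, and migrated cells were Giemsa-stained and counted. Three experiments, in duplicate.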

PTP1B1-405 [3] = target: T3, PTP1B1-405 (Homo sapiens, UniProt P18031); experiment: Gel filtration
T3 sequence (P18031 1-405): T2 sequence (P18031 1-405 L192A/S372P) with A192L, P372S

PTP1B (1-346) = target: T4, PTP1B (1-346) (Homo sapiens, UniProt P18031); experiment: PTP assay, truncation mutant; type: biochemical; conditions: similar to PTP1B1-321
T4 sequence (P18031 1-346): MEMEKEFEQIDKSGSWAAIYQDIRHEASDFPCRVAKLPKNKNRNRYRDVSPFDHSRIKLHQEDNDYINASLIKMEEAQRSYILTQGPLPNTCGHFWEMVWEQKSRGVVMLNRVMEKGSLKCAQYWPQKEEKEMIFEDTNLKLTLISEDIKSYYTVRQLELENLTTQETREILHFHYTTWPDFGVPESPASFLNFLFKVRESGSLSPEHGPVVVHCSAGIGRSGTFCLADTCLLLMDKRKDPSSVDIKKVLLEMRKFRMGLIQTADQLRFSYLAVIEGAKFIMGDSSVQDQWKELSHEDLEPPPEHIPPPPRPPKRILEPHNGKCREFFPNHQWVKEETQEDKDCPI
How it was run: as §1

SKBR3 cells = experiment: Cell migration assay; type: cell-based; conditions: HER2-positive, MSI-1436 5 µM
PTP1B1-405 [4] = target: T3, PTP1B1-405; experiment: Limited proteolysis with trypsin; conditions: saturating concentrations of MSI-1436 (5 μM)
10A.B2 cells = experiment: Cell migration assay; type: cell-based; conditions: 2D culture, similar extent to PTP1B-directed shRNA

stoichiometry (PTP1B1-321): 1 mol/mol | calculated molecular weight of PTP1B1-405 (PTP1B1-405 [3]; in the presence of the inhibitor (~47k in the absence)): ~ 43 k | inhibitory potency compared to PTP1B1-405 and PTP1B1-394 (PTP1B (1-346)): lower | sensitivity to trypsin (PTP1B1-405 [4]): more trypsin-resistant state
SMILES: CC(C)[C@@H](CC[C@@H](C)[C@H]1CC[C@H]2[C@@H]3[C@H](O)C[C@H]4C[C@@H](NCCCNCCCCNCCCN)CC[C@]4(C)[C@H]3CC[C@]12C)OS(=O)(=O)O [MSI-1436, Trodusquemine]
apoptosis [1]: limited effect on apoptosis | effect of alanine mutations on inhibition by MSI-1436 [2]: did not affect | inhibition by MSI-1436 (PTP1B1-405 L192A/S372P): complete loss of inhibition; also recorded: insensitive to MSI-1436 | migration (MCF10A-NeuNT cells; PTP1B knock-down, reconstituted with PTP1B-L192A/S372P, MSI-1436 1 or 2 μM): no longer sensitive | migration (MCF10A-NeuNT cells; PTP1B knock-down, reconstituted with wild type PTP1B, MSI-1436 1 or 2 μM): remained sensitive to inhibition | migration (MCF10A-NeuNT cells; absence of doxycycline (endogenous PTP1B)): attenuated | oligomerization of the phosphatase (PTP1B1-405 [3]): did not cause the phosphatase to oligomerize | migration (SKBR3 cells): attenuated migration | migration (10A.B2 cells): inhibited migration
